# FXIa inh: inhibitors of human coagulation factor XIa | P03951 | purified FXIa, Boc-Glu-Ala-Arg-AMC fluorogenic substrate | inhibition, % at 5 µM | hit rate 0.14% among 220,000;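 active = inhibition of at least 40%; inactive = inhibition below 40%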;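 also: fluorescence of freed AMC excited at 355 nm; 0% = enzyme without compound and 100% = no enzyme blank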
# AHR act: activators of human aryl hydrocarbon receptor. P35869. AHR-responsive luciferase reporter cells, luminescence. activation, % at 5 µM. hit rate 2.5% among 320,000. AID 2796; in the data active = activation above about 47%;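 also: 0% = vehicle wells and 100% = reference agonist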
# KLK5 inh: kallikrein 5 (human) inhibition; AID 873; inhibition, % at 5 µM; hit rate 0.59% among 210,000; recombinant hK5, fluorogenic AMC substrate cleavage; Q9Y337;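 active = inhibition of 40% or more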;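 also: 0% = enzyme controls without compound and 100% = no-enzyme blanks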
# Thrombin inh: thrombin (human) inhibition | P00734 | alpha-thrombin, Boc-VPR-AMC fluorogenic substrate cleavage | inhibition, % at 5 µM | hit rate 0.26% among 220,000;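 active = inhibition at or above 40%; inactive = inhibition below 40%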;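 also: 0% = enzyme with no compound and 100% = wells without enzyme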
#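 System: human alpha-thrombin protein; Compound dosing: one concentration per compound, 5 µM, with 0.2% DMSO; Timing: reaction at room temperature; Technique: AMC fluorescence, 355/460 nm; Controls: enzyme without compound as high, wells lacking enzyme as low.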
# STAT3 act: activators of IL-6 induced STAT3 signaling; U3A cells, IL-6 STAT3-luciferase reporter, luminescence; 100% = signal with IL-6 EC80 alone; activation (% of control), % at 5.6 µM; hit rate 0.91% among 190,000; AID 871;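 active = activation above the screen-wide mean of compound activation plus 3 SD, cut at about 130% in these data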;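 also: 0% = background luminescence of wells with medium and substrate only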
#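 system = STAT3-luciferase reporter U3A cells | reagent = IL-6 stimulus at 33 ng/mL final | timing = 1 h compound pre-exposure, 6 h IL-6 stimulation, 37 °C | measured by = luminescence | evaluation = % activation versus median of IL-6-stimulated wells | control set = IL-6-only wells as 100% reference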
# FXIIa inh: inhibitors of human coagulation factor XIIa. inhibition, % at 5 µM. hit rate 0.3% among 220,000. P00748. purified FXIIa, Boc-QGR-AMC fluorogenic substrate, 2 h; in the data active = inhibition above about 40%;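 also: 0% = enzyme with no compound and 100% = blank without enzyme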
# Active calls of the source: *; / = not tested or not shown. Only some compounds are listed: those with a hit (about 3.5% of all), similar ones and a draw of the others.
SMILES,FXIa inh,AHR act,KLK5 inh,Thrombin inh,STAT3 act,FXIIa inh
c1ccc(COc2ccc(-c3sc(Nc4ccccc4)n[n+]3-c3ccccc3)cc2)cc1,/,79.9*,/,/,/,/
O=C1c2cccc3cccc(c23)C(=O)N1OS(=O)(=O)c1ccccc1,-17.8,3.4,-32.7,11.6,100.3,-3.4
O=C(NCCc1ccccc1)C1CCCN(c2cnccn2)C1 (stereo unspecified),/,64.0*,/,/,/,/
COc1cccc(/C=N/NC(=O)c2cc3c(OC)cccc3[nH]2)c1OC,2.6,54.3*,-1.9,-1.4,98.9,10.5
CC(C)N(Cc1nc(-c2ccc3c(c2)OCO3)no1)Cc1nccn1C,-2.2,60.7*,15.3,1.2,90.0,9.3
COc1ccc(C)cc1NC(=O)C(OC(=O)CNC(=O)c1cccc(F)c1)c1ccccc1 (stereo unspecified),-2.1,72.0*,-1.9,-4.4,99.1,2.0
NC(=O)/C(=N\OC(=O)c1ccco1)c1nc(-c2ccc(Br)cc2)cs1,5.4,-9.7,-103.2,77.6*,100.3,40.6*
CCc1nnc(NC(=O)c2cccnc2SC)s1,1.3,50.5*,2.6,-10.6,101.4,7.1
Cc1c([N+](=O)[O-])c(C(=O)Nc2ccc3c(c2)OCCO3)nn1C,2.9,23.5,-6.7,4.6,112.8,14.7
O=C(NCCCN1CCCC1=O)C1CCN(S(=O)(=O)c2ccccc2)CC1,/,5.6,/,/,/,/
C=CCn1c(O)c(N=NC(=O)CNC(=O)c2cccs2)c2ccccc21,-0.3,61.3*,-17.3,-9.2,110.1,6.7
Cn1c(=O)c2c(ncn2CC(=O)N/N=C/C=C\c2ccccc2[N+](=O)[O-])n(C)c1=O,7.4,15.0,6.6,-0.5,/,12.2
C1=C(c2ccccc2)CCN(c2nc3ccccc3n3cnnc23)C1,-1.2,78.7*,40.6*,-6.0,123.0,3.7
CSc1ccccc1-c1nnc(-c2ccccc2)o1,-4.5,39.8,-8.4,-3.8,121.2,6.7
Cc1nc(-c2ccccc2)cc(-c2ccccc2)n1,/,18.3,/,/,/,/
O=C(NCc1ccccn1)c1cc(-c2ccc(-c3ccccc3)cc2)nc2ccccc12,-5.1,66.0*,-17.3,-11.0,115.3,-1.7
COc1ccccc1/C=N/Nc1cc(N(C)C)nc(N(C)C)n1,5.9,43.3,-15.9,1.9,99.1,7.6
COc1ccccc1Nc1ccc(C(=O)NCc2cccs2)cn1,0.1,-9.0,-7.0,9.0,86.4,5.9
CC(=O)c1cc2c(cc1NS(=O)(=O)c1ccccc1)OCO2,5.9,0.8,2.4,5.5,100.7,21.1
COc1ccc(NC(=S)N/N=C/c2ccc(F)c(F)c2)cc1,3.2,114.4*,1.8,-9.6,/,12.7
C/C(=N\NC(=O)c1cccc(N/N=C(\C)c2ccccc2)c1)c1ccccc1,18.5,12.7,28.8,27.2,101.4,63.4*
CCOc1ccccc1/C=C(\NC(=O)c1ccccc1)C(=O)NCCC(=O)O,7.7,1.4,-11.0,-2.9,106.7,16.6
O=C(NCc1ccccc1F)C1CCCN(c2cnccn2)C1 (stereo unspecified),/,23.8,/,/,/,/
CCOc1ccc(NC(=O)CCN2CCN(S(=O)(=O)c3ccc(Cl)cc3)CC2)cc1,-2.8,-0.9,55.3*,28.0,103.3,20.7
O=[N+]([O-])c1cc(Cl)ccc1-c1nc(-c2ccncc2)no1,2.8,26.6,/,2.2,106.5,8.6
SMILES,FXIa inh,AHR act,KLK5 inh,Thrombin inh,STAT3 act,FXIIa inh
O=S1(=O)CCN(OCc2ccc(Cl)cc2)CC1,-1.9,-1.4,1.8,-13.4,95.9,7.1
CCOC(=O)c1ccc(NC(=O)COc2ccc(S(=O)(=O)NC(C)C)cc2)cc1,-4.6,-1.6,-15.2,4.3,89.8,4.0
Cc1cccc(-n2ccnc2SCC(=O)Nc2ccc3c(c2)OCCO3)c1,2.5,22.5,-14.9,-2.9,105.9,5.7
COc1cc(OC)cc(OCC(O)Cn2ccnc2)c1 (stereo unspecified),4.5,53.4*,-23.4,2.6,106.5,5.2
COc1ccc(NC(=O)CN(C)S(=O)(=O)c2ccc3c(c2)OCCO3)c2ncccc12,-4.6,2.0,9.1,-2.0,105.7,-4.8
COc1ccc(-c2nc(-c3cccs3)c(-c3cccs3)[nH]2)cc1OC,-3.4,49.5*,-29.9,-6.8,88.6,-25.5
Cc1sc2ncnc(NCC3COc4ccccc4O3)c2c1C (stereo unspecified),1.4,-3.5,-4.8,-9.4,36.2,9.4
CS(=O)(=O)c1ccc2nc(NC(=O)c3ccco3)sc2c1,19.3,4.1,-4.1,-0.3,93.9,22.7
Cc1cc(-n2c(C)cc(C(=O)COc3ccc(Cl)cc3C(N)=O)c2C)no1,/,47.3*,/,/,/,/
CC(C)c1ccc(-c2c(C#N)c(N)nc(SCC(=O)N3CCCCCC3)c2C#N)cc1,-5.5,3.6,-2.4,41.1*,95.1,5.0
COc1ccc(OC)c(/C=N/NC(=O)c2cc3c(OC)cc(OC)cc3[nH]2)c1,-6.9,56.4*,-4.3,1.6,/,0.5
COc1ccc(CCNS(=O)(=O)c2ccc3c(c2)OCCO3)cc1OC,9.7,0.3,68.9*,24.3,98.7,27.2
Cc1cc(C)cc(OCC(=O)N2CCN(c3ncccn3)CC2)c1,/,1.1,/,/,/,/
CCOC(=O)c1sc(N)c(C#N)c1CSc1nc2ccc(OCC)cc2[nH]1,-6.6,18.6,-3.2,-15.2,102.3,-13.3
Cc1cccc(OCC(=O)N(Cc2ccco2)C2CCS(=O)(=O)C2)c1C (stereo unspecified),/,9.8,/,/,/,/
CC(C)OCCCNC(=O)c1cccc2c1C(=O)c1ccc(Cl)cc1S2(=O)=O,/,15.8,/,/,/,/
CC(C)(C)CC(=O)Nc1nnc(-c2cccs2)s1,1.7,49.9*,-2.6,-8.2,111.8,10.9
Cc1cccc(-c2ncc(CN3CCCC(CO)(Cc4ccccc4C)C3)cn2)c1 (stereo unspecified),0.2,1.4,/,-2.8,109.7,3.4
Cc1ccc(N/N=C(\Cc2nc3ccccc3[nH]2)c2ccccc2)cc1,3.2,34.2,-37.1,-2.1,106.5,7.9
COc1ccc(-c2nn(-c3ccccc3)cc2/C=N/NS(=O)(=O)c2ccccc2)cc1,-2.4,49.9*,6.8,-0.7,86.3,-2.2
COc1ccc(OC)c(NC(=O)Cc2coc3ccc4ccccc4c23)c1,2.5,25.4,-14.3,-2.4,96.9,4.0
COc1ccc(CCNC(=O)c2c(N)no[n+]2[O-])cc1OC,-6.5,14.4,-0.1,-23.5,101.4,7.9
O=[N+]([O-])c1cccc(-c2nc(-c3cccs3)c(-c3cccs3)[nH]2)c1,8.2,63.3*,7.3,-0.6,106.2,17.1
COc1ccc(S(=O)(=O)NCCC(C)C)cc1OC,4.0,1.4,121.0*,10.2,97.2,17.6
CN1CCc2c(C#N)c(N3CCOCC3)nc(NCC3CCCO3)c2C1 (stereo unspecified),-3.3,-3.4,-0.5,-4.8,/,0.2
COc1cc(-c2noc(C)c2/C=C/c2ccc(N)cc2)cc(OC)c1OC,/,70.7*,/,/,/,/
CCC(=O)Nc1ccc2c(c1)ncn2-c1ccc(C)cc1,-3.6,11.3,-10.2,4.1,96.5,9.6
Cn1c(=O)c2c(ncn2CC(=O)N/N=C/C=C/c2ccccc2[N+](=O)[O-])n(C)c1=O,-3.4,60.8*,-2.4,-7.0,/,2.1
O=C1C2CC=C(Cl)CC2C(=O)N1CCc1ccccc1 (stereo unspecified),-6.8,26.7,-14.8,-7.9,94.9,9.4
COc1ccc(-c2ccc(/C=C(\NC(=O)c3ccccc3)C(=O)N3CCOCC3)o2)cc1,-1.0,76.9*,3.5,-8.8,93.8,8.8

# Source: PubChem BioAssay
